Values belong to the compound of their own block, whether it stands above or below them. Calls of active or inactive are those of the source. The calls are words filed in the database; no cut-off is given here.
Tests used:
[1] = target: Poly [ADP-ribose] polymerase 1 (Homo sapiens, UniProt P09874); experiment: Inhibition of recombinant human PARP1 using histone as substrate after 1 hr in presence of biotinylated NAD+ by ELISA
[2] = target: Phosphatidylinositol 4,5-bisphosphate 3-kinase catalytic subunit alpha isoform (Homo sapiens, UniProt P42336); experiment: Inhibition of PI3Kalpha (unknown origin) using PIP2 as substrate measured after 1 hr by ADP-glo plus luminescence assay
Sequence of Phosphatidylinositol 4,5-bisphosphate 3-kinase catalytic subunit alpha isoform (P42336 whole entry, canonical isoform): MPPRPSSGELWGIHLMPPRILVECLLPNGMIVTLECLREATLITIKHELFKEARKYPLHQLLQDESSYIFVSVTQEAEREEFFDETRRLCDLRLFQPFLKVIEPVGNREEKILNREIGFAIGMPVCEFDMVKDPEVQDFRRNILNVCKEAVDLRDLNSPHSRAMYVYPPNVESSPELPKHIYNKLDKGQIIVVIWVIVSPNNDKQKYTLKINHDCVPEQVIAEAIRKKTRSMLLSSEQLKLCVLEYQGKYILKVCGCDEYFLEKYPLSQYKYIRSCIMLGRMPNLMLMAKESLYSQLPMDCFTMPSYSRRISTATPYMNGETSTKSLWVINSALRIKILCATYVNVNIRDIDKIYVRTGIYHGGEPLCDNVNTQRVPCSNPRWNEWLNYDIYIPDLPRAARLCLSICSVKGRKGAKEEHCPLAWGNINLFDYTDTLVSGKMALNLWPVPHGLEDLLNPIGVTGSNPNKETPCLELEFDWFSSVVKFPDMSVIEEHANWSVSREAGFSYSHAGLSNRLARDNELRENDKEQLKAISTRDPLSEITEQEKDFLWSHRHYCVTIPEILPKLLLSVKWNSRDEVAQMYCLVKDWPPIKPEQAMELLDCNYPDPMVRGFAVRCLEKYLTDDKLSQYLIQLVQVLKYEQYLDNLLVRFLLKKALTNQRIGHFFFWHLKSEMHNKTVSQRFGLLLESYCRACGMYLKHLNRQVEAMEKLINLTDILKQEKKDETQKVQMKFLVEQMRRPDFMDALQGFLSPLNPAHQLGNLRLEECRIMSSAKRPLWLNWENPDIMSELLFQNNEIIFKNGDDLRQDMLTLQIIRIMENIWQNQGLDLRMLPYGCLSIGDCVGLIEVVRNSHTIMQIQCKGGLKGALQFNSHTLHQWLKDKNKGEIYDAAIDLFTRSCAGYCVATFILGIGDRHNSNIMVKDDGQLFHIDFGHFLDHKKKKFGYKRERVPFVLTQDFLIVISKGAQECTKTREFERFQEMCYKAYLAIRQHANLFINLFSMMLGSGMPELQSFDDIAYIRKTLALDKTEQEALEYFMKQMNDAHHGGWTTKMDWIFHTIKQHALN

[3] = test system: MDA-MB-468; experiment: Induction of apoptosis in human MDA-MB-468 cells assessed as increase in cleaved PARP level at 1 uM […] by Western blot analysis; format: functional, cell-based
[4] = test system: MDA-MB-468; experiment: Inhibition of PI3K in human MDA-MB-468 cells assessed as reduction in AKT phosphorylation at S473 residue at 1 uM measured after 6 to 72 hrs by Western blot analysis; format: cell-based
Procedure, shortened: (§1)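 MDA-MB-468 cells seeded overnight, then exposed for 6 h; control medium contained 1‰ DMSO. Lysates run on 8–12% SDS-PAGE and transferred to PVDF. Blots blocked in 5% BSA/TBST and probed for pAKT-Ser473/total AKT or pS6-Ser240/total S6, with β-actin as loading control. HRP secondary with ECL detection; bands quantified by densitometry. Three independent experiments.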

[5] = test system: HCC1937; experiment: Antiproliferative activity against human HCC1937 cells measured after 7 days by Celltiter-glo assay; format: functional, cell-based; conditions: HCC1937, 168 h
Procedure, shortened: (§2)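 Cells maintained in RPMI1640 with 10% FBS at 37 °C, 5% CO2. Seeded the day before dosing, grown 12 h, then exposed to graded compound concentrations for 7 days. CellTiter-Glo reagent added, 10 min at room temperature, luminescence read. Inhibition % = (1-(RLU compound - RLU blank)/(RLU DMSO - RLU blank))×100. IC50 from nonlinear regression, normalized dose-response fit.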

[6] = Toxicity in BALB/c mouse xenografted with human MDA-MB-468 cells assessed as mortality at 50 mg/kg, ip administered every 2 days for 34 days; format: organism-based; conditions: in vivo
Procedure, shortened: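 Nude mice bearing subcutaneous right-flank MDA-MB-468 tumours (2 × 10^6 exponential-phase cells implanted). Randomised at about 100 mm³ tumour volume; 6 mice per group. Dosed ip every 2 days for 34 days. Vehicle controls received PBS with 5% DMSO. Body weight and tumour size recorded every 2 days; tumour volume calculated as ab²/2 from caliper diameters.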

[7] = test system: MDA-MB-468; experiment: Induction of apoptosis in human MDA-MB-468 cells assessed as viable cells at 1 uM measured after 72 hrs by Annexin V-FITC/propidium iodide staining based flow cytometry (reference value: 95.2%); format: functional; conditions: MDA-MB-468, 72 h, read-out: Activity
[8] = test system: MDA-MB-468; experiment: Inhibition of PI3K in human MDA-MB-468 cells assessed as reduction in RAD51 foci formation at 1 uM measured after 72 hrs by DAPI staining based immunofluorescence microscopic analysis; format: cell-based
Procedure, shortened: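 RAD51 foci in MDA-MB-468 cells on coverslips after 72 h drug exposure. Cells fixed (3% formaldehyde), permeabilized (0.1% Triton X-100), blocked in 10% FBS/PBS, incubated overnight at 4 °C with rabbit anti-RAD51 polyclonal, then secondary antibody plus DAPI. Foci and percent positive cells (>5 foci per cell) counted from about 200 cells. Mean ± SD of three independent experiments.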

[9] = test system: MDA-MB-468; experiment: Induction of apoptosis in human MDA-MB-468 cells assessed as late apoptotic cells at 1 uM measured after 72 hrs by Annexin V-FITC/propidium iodide staining based flow cytometry (reference value: 0.78%); format: functional
[10] = test system: MDA-MB-468; experiment: Induction of apoptosis in human MDA-MB-468 cells assessed as necrotic cells at 1 uM measured after 72 hrs by Annexin V-FITC/propidium iodide staining based flow cytometry (reference value: 0.13%); format: functional
[11] = test system: MDA-MB-468; experiment: Inhibition of PI3K in human MDA-MB-468 cells assessed as reduction in BRCA1 mRNA level at 1 uM by Trizol reagent-based RT-PCR analysis; format: cell-based
Procedure, shortened: (§3)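 Total RNA from treated MDA-MB-468 cells extracted with TRIzol. BRCA1 or BRCA2 mRNA quantified by real-time PCR with GAPDH as internal control. Results given as fold change relative to the internal control. Mean ± SD of three independent experiments.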

[12] = test system: MDA-MB-231; experiment: Antiproliferative activity against human MDA-MB-231 cells measured after 7 days by Celltiter-glo assay; format: functional, cell-based; conditions: MDA-MB-231, 168 h; procedure, shortened: as §2
[13] = test system: MDA-MB-468; experiment: Activation of ERK in human MDA-MB-468 cells assessed as increase in ERK autophosphorylation at T202 residue at 1 uM measured after 6 to 72 hrs by Western blot analysis; format: cell-based
Procedure, shortened: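 MDA-MB-468 cells seeded in six-well plates, incubated overnight, then treated for 6 h, with 1‰ (v/v) DMSO medium as control. Lysates cleared at 4 °C, protein quantified by BCA, resolved by 8-12% SDS-PAGE and transferred to PVDF. Membranes blocked in 5% BSA/TBST, probed with primary antibodies (pERK-Thr202, total ERK, cleaved PARP, β-actin) and HRP secondary. ECL detection, band densitometry.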

[14] = test system: HCT-116; experiment: Antiproliferative activity against human HCT116 cells measured after 7 days by Celltiter-glo assay; format: functional, cell-based; conditions: HCT-116, 168 h; procedure, shortened: as §2
[15] = test system: MDA-MB-468; experiment: Inhibition of PI3K in human MDA-MB-468 cells assessed as reduction in pS6 phosphorylation at S240 residue at 1 uM measured after 6 to 72 hrs by Western blot analysis; format: cell-based; procedure, shortened: as §1
[16] = test system: MDA-MB-468; experiment: Induction of DNA damage in human MDA-MB-468 cells at 1 uM measured after 72 hrs by comet assay; format: functional, cell-based
Procedure, shortened: (§4)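 MDA-MB-468 cells treated for 72 h, harvested and run in a neutral comet assay. Ethidium bromide staining after electrophoresis. About 200 cell images per group analysed with CASP. DNA damage scored as tail intensity (percentage DNA in tail) and olive tail moment. Mean ± SD of three independent experiments.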

[17] = test system: MDA-MB-468; experiment: Inhibition of PI3K in human MDA-MB-468 cells assessed as increase in gammaH2AX foci formation at 1 uM measured after 72 hrs by DAPI staining based immunofluorescence microscopic analysis; format: cell-based
Procedure, shortened: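 MDA-MB-468 cells on coverslips given drugs for 72 h. Fixed in 3% formaldehyde, permeabilized with 0.1% Triton X-100, blocked in 10% FBS/PBS, then rabbit anti-γH2AX (Ser139) overnight at 4 °C. Secondary antibody and DAPI stain followed. About 200 cells scored for foci; a cell was positive with more than 5 foci. Three independent experiments.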

[18] = test system: MDA-MB-468; experiment: Antitumor activity against human MDA-MB-468 cells xenografted in BALB/c mouse assessed as tumor growth inhibition at 50 mg/kg, ip administered every 2 days for 34 days and measured at 2 days interval during compound dosing relative to control; format: functional; conditions: MDA-MB-468, ip, read-out: TGI
[19] = test system: MDA-MB-468; experiment: Antiproliferative activity against human MDA-MB-468 cells measured after 7 days by Celltiter-glo assay; format: functional, cell-based; conditions: MDA-MB-468, 168 h; procedure, shortened: as §2
[20] = test system: MDA-MB-468; experiment: Inhibition of PI3K in human MDA-MB-468 cells assessed as reduction in BRCA2 mRNA level at 1 uM by Trizol reagent-based RT-PCR analysis; format: cell-based; procedure, shortened: as §3
[21] = test system: MDA-MB-468; experiment: Induction of apoptosis in human MDA-MB-468 cells assessed as early apoptotic cells at 1 uM measured after 72 hrs by Annexin V-FITC/propidium iodide staining based flow cytometry (reference value: 3.88%); format: functional
[22] = test system: DU-145; experiment: Antiproliferative activity against human DU145 cells measured after 7 days by Celltiter-glo assay; format: functional, cell-based; conditions: DU-145, 168 h; procedure, shortened: as §2
[23] = test system: MDA-MB-468; conditions: Homo sapiens, 2 uM
[24] = test system: MDA-MB-468; experiment: Induction of DNA damage in human MDA-MB-468 cells at 2 uM measured after 72 hrs by comet assay; format: functional, cell-based; procedure, shortened: as §4
[25] = test system: SW-620; experiment: Antiproliferative activity against human SW620 cells measured after 7 days by Celltiter-glo assay; format: functional, cell-based; conditions: SW-620, 168 h; procedure, shortened: as §2
[26] = test system: Jurkat; experiment: Antiproliferative activity against human Jurkat cells measured after 7 days by Celltiter-glo assay; format: functional, cell-based; conditions: 168 h; procedure, shortened: as §2
[27] = test system: A2780; experiment: Antiproliferative activity against human A2780 cells measured after 7 days by Celltiter-glo assay; format: functional, cell-based; conditions: A2780, 168 h; procedure, shortened: as §2
[28] = test system: A549; experiment: Antiproliferative activity against human A549 cells measured after 7 days by Celltiter-glo assay; format: functional, cell-based; conditions: A549, 168 h; procedure, shortened: as §2
[29] = test system: MDA-MB-468; conditions: Homo sapiens, 2 uM; remark: listed apart in the source
[30] = test system: MDA-MB-468; conditions: Homo sapiens, 2 uM; remark: listed apart in the source
[31] = test system: MDA-MB-468; experiment: Induction of apoptosis in human MDA-MB-468 cells assessed as viable cells at 2 uM measured after 72 hrs by Annexin V-FITC/propidium iodide staining based flow cytometry (reference value: 95.2%); format: functional
[32] = test system: Ramos; experiment: Antiproliferative activity against human Ramos cells measured after 7 days by Celltiter-glo assay; format: functional, cell-based; conditions: 168 h; procedure, shortened: as §2
[33] = test system: BXPC-3; experiment: Antiproliferative activity against human BxPC3 cells measured after 7 days by Celltiter-glo assay; format: functional, cell-based; conditions: BXPC-3, 168 h; procedure, shortened: as §2
[34] = test system: CAKI-1; experiment: Antiproliferative activity against human CAKI-1 cells measured after 7 days by Celltiter-glo assay; format: functional, cell-based; conditions: CAKI-1, 168 h; procedure, shortened: as §2

Sequence of Poly [ADP-ribose] polymerase 1 (P09874 whole entry, canonical isoform): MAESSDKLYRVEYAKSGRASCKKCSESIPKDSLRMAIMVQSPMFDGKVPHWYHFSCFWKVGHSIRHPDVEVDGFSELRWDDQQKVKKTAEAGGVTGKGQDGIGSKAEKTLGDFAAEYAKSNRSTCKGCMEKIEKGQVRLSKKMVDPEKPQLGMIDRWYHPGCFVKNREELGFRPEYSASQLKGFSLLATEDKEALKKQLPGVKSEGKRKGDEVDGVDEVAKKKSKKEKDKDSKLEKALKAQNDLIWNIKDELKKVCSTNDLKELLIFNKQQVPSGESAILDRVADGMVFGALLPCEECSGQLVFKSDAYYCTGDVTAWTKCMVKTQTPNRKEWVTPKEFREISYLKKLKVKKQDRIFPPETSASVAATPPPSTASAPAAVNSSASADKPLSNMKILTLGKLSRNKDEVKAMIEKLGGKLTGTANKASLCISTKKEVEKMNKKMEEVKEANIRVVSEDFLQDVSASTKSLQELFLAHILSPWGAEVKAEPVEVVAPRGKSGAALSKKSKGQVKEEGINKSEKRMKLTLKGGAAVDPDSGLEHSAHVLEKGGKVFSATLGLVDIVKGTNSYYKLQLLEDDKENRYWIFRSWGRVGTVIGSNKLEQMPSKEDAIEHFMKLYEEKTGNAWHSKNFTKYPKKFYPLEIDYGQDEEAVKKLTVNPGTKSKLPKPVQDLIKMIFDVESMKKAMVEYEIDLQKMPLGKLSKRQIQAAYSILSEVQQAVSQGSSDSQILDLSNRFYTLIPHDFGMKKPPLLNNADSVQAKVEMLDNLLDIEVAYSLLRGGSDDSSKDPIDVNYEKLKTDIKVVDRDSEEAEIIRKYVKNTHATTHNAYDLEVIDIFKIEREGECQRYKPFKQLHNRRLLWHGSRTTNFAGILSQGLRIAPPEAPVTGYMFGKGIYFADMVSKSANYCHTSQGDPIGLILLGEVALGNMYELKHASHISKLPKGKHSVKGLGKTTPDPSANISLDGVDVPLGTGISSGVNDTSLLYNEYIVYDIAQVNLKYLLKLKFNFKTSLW

Compound: Nc1ccc(-c2nc(N3CCOCC3)nc(N3CCN(C(=O)c4cc(Cc5n[nH]c(=O)c6ccccc56)ccc4F)CC3)n2)cc1
IC50 [1]: 1.17 nM | IC50 [2]: 331 nM

Compound: O=C(c1cc(Cc2n[nH]c(=O)c3ccccc23)ccc1F)N1CCc2c(nc(-c3cccc4[nH]ccc34)nc2N2CCOCC2)C1
IC50 [1]: 4.9 nM | IC50 [2]: 43.7 nM

Compound: O=C(c1cc(Cc2n[nH]c(=O)c3ccccc23)ccc1F)N1CCN(c2nc(-c3cccc4[nH]ncc34)nc(N3CCOCC3)n2)CC1
IC50 [1]: 0.437 nM | IC50 [2]: 347 nM

Compound: O=C(c1cc(Cc2n[nH]c(=O)c3ccccc23)ccc1F)N1CCN(c2nc(-c3cccc4[nH]ccc34)nc(N3CCOCC3)n2)CC1
IC50 [1]: 0.646 nM | IC50 [2]: 631 nM

Compound: Nc1ncc(-c2nc3c(c(N4CCOCC4)n2)CCN(C(=O)c2cc(Cc4n[nH]c(=O)c5ccccc45)ccc2F)C3)cn1
Activity [3]: Active | IC50 [1]: 2.57 nM | inhibition [4]: Active | IC50 [5]: 3470 nM | Activity [6]: Non-Toxic | viability at 1 µM [7]: 65.9% | inhibition [8]: Active | Activity [9]: 19.4% | Activity [10]: 1.15% | inhibition [11]: Active | IC50 [12]: 3550 nM | Activity [13]: Active | IC50 [14]: 1580 nM | IC50 [2]: 4.79 nM | inhibition [15]: Active | Activity [16]: Active | inhibition [17]: Active | inhibition in vivo at 50 mg/kg [18]: 52.7% | IC50 [19]: 2570 nM | inhibition [20]: Active | Activity [21]: 14.6%

Compound: O=C(c1cc(Cc2n[nH]c(=O)c3ccccc23)ccc1F)N1CCN(C(=O)C2CC2)CC1 [OLAPARIB]
IC50 [22]: 6310 nM | inhibition [23]: Active | Activity [24]: Active | IC50 [25]: 10200 nM | IC50 [5]: 4570 nM | IC50 [26]: 1700 nM | IC50 [27]: 741 nM | IC50 [28]: 5370 nM | inhibition [29]: Active | IC50 [12]: 18200 nM | inhibition [30]: Active | Activity [31]: 91.5% | IC50 [14]: 3020 nM | IC50 [32]: 3980 nM | IC50 [33]: 11700 nM | IC50 [19]: 13800 nM | IC50 [34]: 7080 nM

Now from value to compound:

IC50 [1]: 9.55 nM | IC50 [2]: 170 nM
Compound: Nc1cc(C(F)(F)F)c(-c2nc(N3CCOCC3)nc(N3CCN(C(=O)c4cc(Cc5n[nH]c(=O)c6ccccc56)ccc4F)CC3)n2)cn1

IC50 [1]: 0.832 nM | IC50 [2]: 562 nM
Compound: Nc1ccc(-c2nc(N3CCOCC3)nc(N3CCN(C(=O)c4cc(Cc5n[nH]c(=O)c6ccccc56)ccc4F)CC3)n2)cc1F

IC50 [1]: 15.5 nM | IC50 [2]: 324 nM
Compound: Nc1cc(C(F)(F)F)c(-c2cc(N3CCN(C(=O)c4cc(Cc5n[nH]c(=O)c6ccccc56)ccc4F)CC3)nc(N3CCOCC3)n2)cn1

From ChEMBL document CHEMBL4376860, “Discovery of Novel Dual Poly(ADP-ribose)polymerase and Phosphoinositide 3-Kinase Inhibitors as a Promising Strategy for Cancer Therapy” (J Med Chem, 2020)
